The target in data set [1] is proteinase K (Parengyodontium album, UniProt P06873). Nature of the data set: Protease activity assay, proteinase K. In kind it is biochemical, Engyodontium album.
Data set [2] concerns the target human chymotrypsin (Homo sapiens, UniProt P17538). In words: Protease activity assay, chymotrypsin. Format: biochemical. The conditions noted are these: isoleucine in 1 versus valine in 2 and 3.
The test system of data set [3] is bovine trypsin. In words: Protease activity assay, trypsin. The conditions noted are these: incubated with up to 20 μM. In kind it is biochemical. A digest of the protocol:
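Bovine trypsin in DPBS pH 7.4 with 0.01% Tween-20 and 2 mM DTT was preincubated for 30 min at 22°C with an equal volume of 3-fold serial dilutions of the test compound (DMSO stock; final 20 μM to 339 pM). The mix was added to z-Leu-Arg-Arg-AMC (final 100 μM; enzyme 10 nM). AMC fluorescence (360/460 nm) was read every 3 min at 22°C, and the rate (RFU/s) was taken over 30 min.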

In data set [4] the test system is H-460 lung cancer cell line. Nature of the data set: H-460 lung cancer cell cytotoxicity assay. Format: cell-based. To be noted: read-out: Cytotoxic activity IC50.

Chain of human chymotrypsin (P17538 19-263): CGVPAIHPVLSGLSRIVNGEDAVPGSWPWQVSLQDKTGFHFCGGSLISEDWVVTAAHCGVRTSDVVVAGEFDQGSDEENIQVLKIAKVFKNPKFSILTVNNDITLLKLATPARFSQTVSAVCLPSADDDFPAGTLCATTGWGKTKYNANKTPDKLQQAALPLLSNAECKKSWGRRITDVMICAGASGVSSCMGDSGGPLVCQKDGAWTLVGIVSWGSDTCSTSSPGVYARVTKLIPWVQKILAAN
Chain of proteinase K (P06873 106-384): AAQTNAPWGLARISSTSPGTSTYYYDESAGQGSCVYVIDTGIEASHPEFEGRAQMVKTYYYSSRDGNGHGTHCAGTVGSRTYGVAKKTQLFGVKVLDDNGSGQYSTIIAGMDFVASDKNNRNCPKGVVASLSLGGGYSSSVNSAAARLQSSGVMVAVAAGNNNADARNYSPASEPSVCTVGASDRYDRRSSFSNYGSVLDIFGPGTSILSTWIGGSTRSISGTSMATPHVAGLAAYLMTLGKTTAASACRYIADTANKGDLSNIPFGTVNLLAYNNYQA

For `C/C=C1\NC(=O)[C@@H](NC(=O)[C@H](CCC(N)=O)NC(=O)CCCCC)[C@@H](C)OC(=O)[C@H](C(C)C)NC(=O)[C@H](Cc2ccc(O)cc2)N(C)C(=O)[C@H](Cc2ccccc2)N2C(=O)[C@H](CC[C@H]2O)NC1=O` [Lyngbyastatin 7, lyngbyastatin 7], the IC50 in data set [1] came to 1.57 µM.
On to `C/C=C1\NC(=O)[C@@H](NC(=O)[C@@H](NC(=O)[C@H](C)NC(=O)C/C(C)=C/Cl)[C@@H](C)CC)[C@@H](C)OC(=O)[C@H](C(C)C)NC(=O)[C@H](Cc2ccc(O)cc2)N(C)C(=O)[C@H](Cc2ccccc2)N2C(=O)[C@H](CC[C@H]2O)NC1=O` [Tutuilamide A (1), tutuilamide A], for which the “Fold reduction in potency for chymotrypsin” value in data set [2] was 2 fold. Besides, the “Inhibition of bovine trypsin” value in data set [3] is recorded as “no inhibition”. Also, the IC50 in data set [4] came out at 0.53 ± 0.04 µM.
Consider `C/C=C1\NC(=O)[C@@H](NC(=O)[C@@H](NC(=O)[C@H](C)NC(=O)C/C(C)=C/Cl)C(C)C)[C@@H](C)OC(=O)[C@H](C(C)C)NC(=O)[C@H](Cc2ccc(O)cc2)N(C)C(=O)[C@H](Cc2ccccc2)N2C(=O)[C@H](CC[C@H]2O)NC1=O` [Tutuilamide B (2), tutuilamide B], for which the “Inhibition of bovine trypsin” value in data set [3] was “no inhibition”. In data set [4], the IC50 was 1.27 ± 0.21 µM.
With `C/C=C1\NC(=O)[C@@H](NC(=O)[C@@H](NC(=O)C/C(=C/Cl)CC)C(C)C)[C@@H](C)OC(=O)[C@H](C(C)C)NC(=O)[C@H](Cc2ccc(O)cc2)N(C)C(=O)[C@H](Cc2ccccc2)N2C(=O)[C@H](CC[C@H]2O)NC1=O` [Tutuilamide C (3), tutuilamide C], the “Inhibition of bovine trypsin” value in data set [3] is reported as “no inhibition”. Moreover, the IC50 in data set [4] was found to be 4.78 ± 0.45 µM.
